Experimental data taken from ChEMBL document CHEMBL2406932, “Heteroaromatic and aniline derivatives of piperidines as potent ligands for vesicular acetylcholine transporter” (J Med Chem, 2013).
pKi: −log10 of the molar value.

Tests used:
[1] = tested on: Pancreas; assay: Biodistribution in Sprague-Dawley rat pancreas at 350 uCi, iv after 30 mins in the presence of cyclosporin A; format: ADME, organism-based; details: in vivo, 0.5 h
[2] = tested on: Rattus norvegicus; assay: Biodistribution in Sprague-Dawley rat brain stem at 350 uCi, iv after 30 mins; format: ADME, organism-based; details: in vivo, 0.5 h
[3] = Displacement of [3H]DTG from sigma 2 receptor in rat liver membrane homogenates after 120 mins by scintillation counting analysis; format: cell membranes
Procedure, shortened: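 Rat liver membrane homogenate (~300 µg protein) with ~5 nM [3H]DTG plus 1 µM (+)-pentazocine to block sigma-1 sites, 120 min at room temperature, pH 7.4 Tris buffer. Nonspecific binding taken with 10 µM haloperidol. Filtration and scintillation counting.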

[4] = tested on: Cortex; assay: Biodistribution in Sprague-Dawley rat cortex at 350 uCi, iv after 30 mins; format: ADME, organism-based; details: in vivo, 0.5 h
[5] = tested on: Blood; assay: Biodistribution in Sprague-Dawley rat blood at 350 uCi, iv after 5 mins; format: ADME, organism-based; details: in vivo
[6] = tested on: Thalamus; assay: Biodistribution in Sprague-Dawley rat thalamus at 350 uCi, iv after 30 mins; format: ADME, organism-based; details: in vivo, 0.5 h
[7] = tested on: Striatum; assay: Biodistribution in Sprague-Dawley rat striatum at 350 uCi, iv after 30 mins in presence of cyclosporin A; format: ADME, organism-based; details: in vivo, 0.5 h
[8] = tested on: Heart; assay: Biodistribution in Sprague-Dawley rat heart at 350 uCi, iv after 5 mins; format: ADME, organism-based; details: in vivo
[9] = tested on: Cerebellum; assay: Biodistribution in Sprague-Dawley rat cerebellum at 350 uCi, iv after 30 mins; format: ADME, organism-based; details: in vivo, 0.5 h
[10] = tested on: Kidney; assay: Biodistribution in Sprague-Dawley rat kidney at 350 uCi, iv after 5 mins; format: ADME, organism-based; details: in vivo
[11] = tested on: Liver; assay: Biodistribution in Sprague-Dawley rat liver at 350 uCi, iv after 5 mins; format: ADME, organism-based; details: in vivo
[12] = tested on: Kidney; assay: Biodistribution in Sprague-Dawley rat kidney at 350 uCi, iv after 30 mins; format: ADME, organism-based; details: in vivo, 0.5 h
[13] = tested on: Thalamus; assay: Biodistribution in Sprague-Dawley rat thalamus at 350 uCi, iv after 30 mins in presence of cyclosporin A; format: ADME, organism-based; details: in vivo, 0.5 h
[14] = tested on: Heart; assay: Biodistribution in Sprague-Dawley rat heart at 350 uCi, iv after 30 mins; format: ADME, organism-based; details: in vivo, 0.5 h
[15] = tested on: Cerebellum; assay: Biodistribution in Sprague-Dawley rat cerebellum at 350 uCi, iv after 30 mins in presence of cyclosporin A; format: ADME, organism-based; details: in vivo, 0.5 h
[16] = tested on: Cortex; assay: Biodistribution in Sprague-Dawley rat cortex at 350 uCi, iv after 30 mins in presence of cyclosporin A; format: ADME, organism-based; details: in vivo, 0.5 h
[17] = tested on: Blood; assay: Biodistribution in Sprague-Dawley rat blood at 350 uCi, iv after 30 mins; format: ADME, organism-based; details: in vivo, 0.5 h
[18] = tested on: Macaca fascicularis; assay: Ratio of drug level in cynomolgus monkey […] at 5 to 7 mCi, iv after 70 mins; details: in vivo
[19] = tested on: Brain; assay: Biodistribution in Sprague-Dawley rat brain at 350 uCi, iv after 30 mins in presence of cyclosporin A; format: ADME, organism-based; details: in vivo, 0.5 h
[20] = tested on: Rattus norvegicus; assay: Biodistribution in Sprague-Dawley rat fat at 350 uCi, iv after 30 mins; format: ADME, organism-based, Adipose tissue; details: in vivo, 0.5 h
[21] = tested on: Pancreas; assay: Biodistribution in Sprague-Dawley rat pancreas at 350 uCi, iv after 30 mins; format: ADME, organism-based; details: in vivo, 0.5 h
[22] = tested on: Blood; assay: Biodistribution in Sprague-Dawley rat blood at 350 uCi, iv after 30 mins in presence of cyclosporin A; format: ADME, organism-based; details: in vivo, 0.5 h
[23] = tested on: Rattus norvegicus; assay: Biodistribution in Sprague-Dawley rat fat at 350 uCi, iv after 30 mins in the presence of cyclosporin A; format: ADME, organism-based, Adipose tissue; details: in vivo, 0.5 h
[24] = tested on: Kidney; assay: Biodistribution in Sprague-Dawley rat kidney at 350 uCi, iv after 30 mins in the presence of cyclosporin A; format: ADME, organism-based; details: in vivo, 0.5 h
[25] = tested on: Spleen; assay: Biodistribution in Sprague-Dawley rat spleen at 350 uCi, iv after 30 mins; format: ADME, organism-based; details: in vivo, 0.5 h
[26] = tested on: Liver; assay: Biodistribution in Sprague-Dawley rat liver at 350 uCi, iv after 30 mins in presence of cyclosporin A; format: ADME, organism-based; details: in vivo, 0.5 h

**Q.** For [11CH3]Nc1ccc(C(=O)C2CCN([C@H]3Cc4ccccc4C[C@@H]3O)CC2)cc1, which Drug uptake [1] is on record?
**A.** The Drug uptake was “Active”.

**Q.** And the Drug uptake [2]?
**A.** Its Drug uptake is 0.245 % ID/g.

**Q.** And the pKi [3]?
**A.** The pKi was 4.94.

**Q.** And the Drug uptake [4]?
**A.** The Drug uptake was 0.262 % ID/g.

**Q.** And the Drug uptake [5]?
**A.** The Drug uptake was 0.34 % ID/g.

**Q.** And the Drug uptake [6]?
**A.** The Drug uptake was 0.293 % ID/g.

**Q.** And the Drug uptake [7]?
**A.** The Drug uptake was 1.02 % ID/g.

**Q.** And the Drug uptake [8]?
**A.** Its Drug uptake is 0.49 % ID/g.

**Q.** What about the Drug uptake [9] of the same compound?
**A.** Its Drug uptake is 0.157 % ID/g.

**Q.** And the Drug uptake [10]?
**A.** Its Drug uptake is 1.47 % ID/g.

**Q.** What about the Drug uptake [11] of the same compound?
**A.** Its Drug uptake is 3.45 % ID/g.

**Q.** What about the Drug uptake [12] of the same compound?
**A.** Its Drug uptake is “Active”.

**Q.** What about the Drug uptake [13] of the same compound?
**A.** The Drug uptake was 0.6 % ID/g.

**Q.** What about the Drug uptake [14] of the same compound?
**A.** Its Drug uptake is “Active”.

**Q.** And the Drug uptake [15]?
**A.** The Drug uptake was 0.404 % ID/g.

**Q.** What about the Drug uptake [16] of the same compound?
**A.** The Drug uptake was 0.637 % ID/g.

**Q.** And the Drug uptake [17]?
**A.** The Drug uptake was “Active”.

**Q.** And the Ratio [18]?
**A.** Its Ratio is > 2.5.

**Q.** And the Drug uptake [19]?
**A.** Its Drug uptake is 0.596 % ID/g.

**Q.** What about the Drug uptake [20] of the same compound?
**A.** The Drug uptake was “Active”.

**Q.** What about the Drug uptake [21] of the same compound?
**A.** Its Drug uptake is “Active”.

**Q.** And the Drug uptake [22]?
**A.** Its Drug uptake is “Active”.

**Q.** And the Drug uptake [23]?
**A.** The Drug uptake was “Active”.

**Q.** And the Drug uptake [24]?
**A.** The Drug uptake was 1.21 % ID/g.

**Q.** And the Drug uptake [25]?
**A.** The Drug uptake was “Active”.

**Q.** And the Drug uptake [26]?
**A.** Its Drug uptake is “Active”.
